Molecules are shown by their SMILES. A value given as a limit tells only on which side of the number the result lay.

In data set [1] the target is T1, C-X-C chemokine receptor type 4 (Homo sapiens, UniProt P61073). Nature of the data set: Inhibition of CXCL-12'AF647 binding to CXCR4 in human SUPT1 cells incubated for 15 mins by FACS. Type of data set: cell-based. Put shortly: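 SupT1 cells (high CXCR4) washed, then incubated 15 min at room temperature with compounds at varied concentrations in HBSS containing 20 mM HEPES and 0.2% BSA, pH 7.4. CXCL12-AF647 added at 25 ng/mL final for 30 min at room temperature. Cells washed, fixed in 1% paraformaldehyde, and read by flow cytometry on FL4.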

A short description of data set [2]: Cytotoxicity against human MT4 cells by MTT assay. The format is cell-based.
Data set [3] addresses T1, C-X-C chemokine receptor type 4. Nature of the data set: Antagonist activity against CXCR4 expressed in U87.CD.CXCR4 cells assessed as inhibition of CXCL12-induced calcium signaling incubated for 10 mins by FLIPR. Type of data set: functional, cell-based. Put shortly:
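U87.CD4.CXCR4 cells seeded at 2 × 10⁴/well on 0.2% gelatin the day before, loaded with 4 μM Fluo-3 AM for 45 min at 37 °C, washed, then preincubated with compounds at varied concentrations in assay buffer for 10 min at 37 °C. Challenged with 25 ng/mL CXCL12; Ca²⁺ flux followed over time by FLIPR.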

The target is the same in data set [4]. Nature of the data set: Inhibition of anti-CXCR4 mAbs clone 1D9 binding to CXCR4 in human SUPT1 cells incubated for 30 mins by FACS.
The target is the same in data set [5]. Nature of the data set: Inhibition of anti-CXCR4 mAbs clone 12G5 binding to CXCR4 in human SUPT1 cells incubated for 30 mins by FACS.
In data set [6] the test system is Human immunodeficiency virus 1. Nature of the data set: Antiviral activity against X4 HIV1 NL4.3 infected in human MT4 cells assessed as inhibition of viral replication pre-incubated for 30 mins […]. Type of data set: functional, organism-based. The conditions noted are these: Human immunodeficiency virus 1, NL4.3, MT4.
Data set [7] in a line: Cytotoxicity against human PBMC cells by MTT assay. Type of data set: cell-based.
Data set [8] addresses C-C chemokine receptor type 5 (Homo sapiens, UniProt P51681). Nature of the data set: Antagonist activity against CCR5 expressed in U87.CD4.CCR5 cells assessed as inhibition of CCL3L1-induced calcium signaling incubated for 10 mins by FLIPR. Type of data set: functional, cell-based. Put shortly: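 U87.CD4.CCR5 cells seeded at 2 × 10⁴/well on 0.2% gelatin the day before, loaded with 4 μM Fluo-3 AM for 45 min at 37 °C, washed, then preincubated with compounds at varied concentrations in assay buffer for 10 min at 37 °C. Stimulated with 10 ng/mL LD78β (CCL3L1); Ca²⁺ flux recorded by FLIPR.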

In data set [9] the test system is Human immunodeficiency virus 1. Nature of the data set: Antiviral activity against X4 HIV1 NL4.3 infected in human PBMC assessed as inhibition of viral replication pre-incubated for 30 mins measured 5 days post infection by MTT assay. The format is functional, organism-based. Particulars: Human immunodeficiency virus 1, NL4.3. Put shortly:
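Human PBMC infected with HIV-1 NL4.3. IC₅₀ is the concentration inhibiting viral replication by 50%, averaged over two independent experiments. Cytotoxicity (CC₅₀, 50% loss of PBMC viability) evaluated in the same assay.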

In data set [10] the target is T1, C-X-C chemokine receptor type 4. Nature of the data set: Inhibition of anti-CXCR4 mAbs clone 173 binding to CXCR4 in human SUPT1 cells incubated for 30 mins by FACS.

T1 sequence (P61073 whole entry): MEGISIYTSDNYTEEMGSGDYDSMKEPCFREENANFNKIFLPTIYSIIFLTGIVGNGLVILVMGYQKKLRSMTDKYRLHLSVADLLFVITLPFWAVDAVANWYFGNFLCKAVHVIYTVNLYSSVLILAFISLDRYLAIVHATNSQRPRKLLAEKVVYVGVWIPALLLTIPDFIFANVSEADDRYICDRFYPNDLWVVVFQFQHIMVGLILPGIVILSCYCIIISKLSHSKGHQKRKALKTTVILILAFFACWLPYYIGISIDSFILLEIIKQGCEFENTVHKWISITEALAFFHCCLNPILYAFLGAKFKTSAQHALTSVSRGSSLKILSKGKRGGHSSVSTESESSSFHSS

Take `Cc1cn(CCC[n+]2ccc(-c3cc[n+](Cc4cc(C[n+]5ccc(-c6cc[n+](CCCn7cc(C)c(=O)[nH]c7=O)cc6)cc5)cc(C[n+]5ccc(-c6cc[n+](Cc7cc(C[n+]8ccc(-c9cc[n+](Cc%10cc(C[n+]%11ccc(-c%12cc[n+](CCCn%13cc(C)c(=O)[nH]c%13=O)cc%12)cc%11)cc(C[n+]%11ccc(-c%12cc[n+](CCCn%13cc(C)c(=O)[nH]c%13=O)cc%12)cc%11)c%10)cc9)cc8)cc(-[n+]8ccc(-c9cc[n+](-c%10cc(C[n+]%11ccc(-c%12cc[n+](Cc%13cc(C[n+]%14ccc(-c%15cc[n+](CCCn%16cc(C)c(=O)[nH]c%16=O)cc%15)cc%14)cc(C[n+]%14ccc(-c%15cc[n+](CCCn%16cc(C)c(=O)[nH]c%16=O)cc%15)cc%14)c%13)cc%12)cc%11)cc(C[n+]%11ccc(-c%12cc[n+](Cc%13cc(C[n+]%14ccc(-c%15cc[n+](CCCn%16cc(C)c(=O)[nH]c%16=O)cc%15)cc%14)cc(C[n+]%14ccc(-c%15cc[n+](CCCn%16cc(C)c(=O)[nH]c%16=O)cc%15)cc%14)c%13)cc%12)cc%11)c%10)cc9)cc8)c7)cc6)cc5)c4)cc3)cc2)c(=O)[nH]c1=O.F[P-](F)(F)(F)(F)F.F[P-](F)(F)(F)(F)F.F[P-](F)(F)(F)(F)F.F[P-](F)(F)(F)(F)F.F[P-](F)(F)(F)(F)F.F[P-](F)(F)(F)(F)F.F[P-](F)(F)(F)(F)F.F[P-](F)(F)(F)(F)F.F[P-](F)(F)(F)(F)F.F[P-](F)(F)(F)(F)F.F[P-](F)(F)(F)(F)F.F[P-](F)(F)(F)(F)F.F[P-](F)(F)(F)(F)F.F[P-](F)(F)(F)(F)F.F[P-](F)(F)(F)(F)F.F[P-](F)(F)(F)(F)F.F[P-](F)(F)(F)(F)F.F[P-](F)(F)(F)(F)F.F[P-](F)(F)(F)(F)F.F[P-](F)(F)(F)(F)F.F[P-](F)(F)(F)(F)F.F[P-](F)(F)(F)(F)F.F[P-](F)(F)(F)(F)F.F[P-](F)(F)(F)(F)F.F[P-](F)(F)(F)(F)F.F[P-](F)(F)(F)(F)F`: the IC50 is 207 nM in data set [1]; 273 nM in [3]; 326 nM in data set [4]; 236 nM in [5]; 1.5 µg/mL in data set [6]; 3660 nM in data set [8]. Moreover, the IC50 is 0.41 µg/mL in data set [9] and 210 nM in data set [10]. In addition, the CC50 in data set [2] was determined as 19 µg/mL; in [7], 20 µg/mL.
For `CCc1cc[n+](-c2cc[n+](Cc3cc(C[n+]4ccc(-c5cc[n+](CC)cc5)cc4)cc(C[n+]4ccc(-c5cc[n+](Cc6cc(C[n+]7ccc(-c8cc[n+](Cc9cc(C[n+]%10ccc(-c%11cc[n+](CC)cc%11)cc%10)cc(C[n+]%10ccc(-c%11cc[n+](CC)cc%11)cc%10)c9)cc8)cc7)cc(-[n+]7ccc(-c8cc[n+](-c9cc(C[n+]%10ccc(-c%11cc[n+](Cc%12cc(C[n+]%13ccc(-c%14cc[n+](CC)cc%14)cc%13)cc(C[n+]%13ccc(-c%14cc[n+](CC)cc%14)cc%13)c%12)cc%11)cc%10)cc(C[n+]%10ccc(-c%11cc[n+](Cc%12cc(C[n+]%13ccc(-c%14cc[n+](CC)cc%14)cc%13)cc(C[n+]%13ccc(-c%14cc[n+](CC)cc%14)cc%13)c%12)cc%11)cc%10)c9)cc8)cc7)c6)cc5)cc4)c3)cc2)cc1.F[P-](F)(F)(F)(F)F.F[P-](F)(F)(F)(F)F.F[P-](F)(F)(F)(F)F.F[P-](F)(F)(F)(F)F.F[P-](F)(F)(F)(F)F.F[P-](F)(F)(F)(F)F.F[P-](F)(F)(F)(F)F.F[P-](F)(F)(F)(F)F.F[P-](F)(F)(F)(F)F.F[P-](F)(F)(F)(F)F.F[P-](F)(F)(F)(F)F.F[P-](F)(F)(F)(F)F.F[P-](F)(F)(F)(F)F.F[P-](F)(F)(F)(F)F.F[P-](F)(F)(F)(F)F.F[P-](F)(F)(F)(F)F.F[P-](F)(F)(F)(F)F.F[P-](F)(F)(F)(F)F.F[P-](F)(F)(F)(F)F.F[P-](F)(F)(F)(F)F.F[P-](F)(F)(F)(F)F.F[P-](F)(F)(F)(F)F.F[P-](F)(F)(F)(F)F.F[P-](F)(F)(F)(F)F.F[P-](F)(F)(F)(F)F.F[P-](F)(F)(F)(F)F`, the IC50 in data set [1] was 285 nM; in data set [3], 538 nM; in data set [4] it was 446 nM; in data set [5], 344 nM; in [6], 0.9 µg/mL; in data set [8], 12100 nM. Also, the IC50 in [9] is 0.12 µg/mL; in data set [10], 203 nM. Also, the CC50 in data set [2] was 34 µg/mL; in [7], 100 µg/mL.
With `c1cc(CN2CCCNCCNCCCNCC2)ccc1CN1CCCNCCNCCCNCC1` [PLERIXAFOR], the CC50 in [2] and in data set [7] was above 10 µg/mL each time.
For the molecule `Cc1cn(CCC[n+]2ccc(-c3cc[n+](Cc4cc(C[n+]5ccc(-c6cc[n+](CCCn7cc(C)c(=O)[nH]c7=O)cc6)cc5)cc(C[n+]5ccc(-c6cc[n+](Cc7cc(C[n+]8ccc(-c9cc[n+](Cc%10cc(C[n+]%11ccc(-c%12cc[n+](CCCn%13cc(C)c(=O)[nH]c%13=O)cc%12)cc%11)cc(C[n+]%11ccc(-c%12cc[n+](CCCn%13cc(C)c(=O)[nH]c%13=O)cc%12)cc%11)c%10)cc9)cc8)cc(C[n+]8ccc(-c9cc[n+](Cc%10cc(C[n+]%11ccc(-c%12cc[n+](CCCn%13cc(C)c(=O)[nH]c%13=O)cc%12)cc%11)cc(C[n+]%11ccc(-c%12cc[n+](CCCn%13cc(C)c(=O)[nH]c%13=O)cc%12)cc%11)c%10)cc9)cc8)c7)cc6)cc5)c4)cc3)cc2)c(=O)[nH]c1=O.F[P-](F)(F)(F)(F)F.F[P-](F)(F)(F)(F)F.F[P-](F)(F)(F)(F)F.F[P-](F)(F)(F)(F)F.F[P-](F)(F)(F)(F)F.F[P-](F)(F)(F)(F)F.F[P-](F)(F)(F)(F)F.F[P-](F)(F)(F)(F)F.F[P-](F)(F)(F)(F)F.F[P-](F)(F)(F)(F)F.F[P-](F)(F)(F)(F)F.F[P-](F)(F)(F)(F)F.F[P-](F)(F)(F)(F)F.F[P-](F)(F)(F)(F)F.F[P-](F)(F)(F)(F)F.F[P-](F)(F)(F)(F)F.F[P-](F)(F)(F)(F)F.F[P-](F)(F)(F)(F)F`, the IC50 was 231 nM in data set [1]; 279 nM in data set [3]; 516 nM in data set [4]; 352 nM in data set [5]; 1.8 µg/mL in [6]; 1870 nM in data set [8]. Further, the IC50 in data set [9] is 0.89 µg/mL; in data set [10], 403 nM. Also, the CC50 in [2] amounted to 10 µg/mL; in data set [7] it was 20 µg/mL.

Values taken from ChEMBL document CHEMBL2177043, “HIV-1 X4 activities of polycationic "viologen" based dendrimers by interaction with the chemokine receptor CXCR4: study of structure-activity relationship” (J Med Chem, 2012).
